Several values for one entry are separate records, joined by “and”; a condition that tells them apart may be missing. Identical values can stand only once.
Tested on: U2OS
Experiment: Multiplex assay against U2OS
Format: toxicity, cell-based
Conditions: human
Summary of the method: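 Live cells were stained at seeding with Hoechst33342, BioTracker Green Microtubule Cytoskeleton Dye, MitoTracker Red and Annexin V Alexa Fluor 680, then imaged on a CQ1 microscope at 37°C and 5% CO2 after compound addition. CellPathfinder machine-learning gating split cells into Hoechst high-intensity objects or normal cells. Normal cells were split into healthy, pyknosed or fragmented nuclei, and pyknosed cells into mitotic or apoptotic. Tubulin, mitochondrial-mass and membrane-permeability phenotypes are per cents of healthy-nucleus cells.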

[1] = 12 h, 1 µM, compound concentration 1 uM, replicate 1
[2] = 12 h, 1 µM, compound concentration 1 uM, replicate 2
[3] = 12 h, 10 µM, compound concentration 10 uM, replicate 1
[4] = 12 h, 10 µM, compound concentration 10 uM, replicate 2
[5] = 24 h, 1 µM, compound concentration 1 uM, replicate 1
[6] = 24 h, 1 µM, compound concentration 1 uM, replicate 2
[7] = 24 h, 10 µM, compound concentration 10 uM, replicate 1
[8] = 24 h, 10 µM, compound concentration 10 uM, replicate 2
[9] = 48 h, 10 µM, compound concentration 10 uM, replicate 1
[10] = 48 h, 10 µM, compound concentration 10 uM, replicate 2

CNC(=O)c1nn(C)c2c1C(C)(C)Cc1cnc(Nc3ccc(N4CCN(C)CC4)cc3)nc1-2 [MILCICLIB]
Population Apoptotic (%) [1]: 39% | Population Fragmented Nuclei (%) [1]: 17% | Population Healthy Nuclei (%) [1]: 66% | Population Hoechst High Intensity Objects (%) [1]: 6% | Population Membrane Permeable-Phenotype (%) [1]: 25% | Population Mitochondria Different-Phenotype (%) [1]: 64% | Population Mitotic Cells (%) [1]: 60% | Population Normal (%) [1]: 93% | Population Pyknosed Nuclei (%) [1]: 15% | Population Tubulin-Different-Phenotype (%) [1]: 100% | Total Cell Count [1]: 194 | Population Apoptotic (%) [2]: 58% | Population Fragmented Nuclei (%) [2]: 18% | Population Healthy Nuclei (%) [2]: 69% | Population Hoechst High Intensity Objects (%) [2]: 18% | Population Membrane Permeable-Phenotype (%) [2]: 12% | Population Mitochondria Different-Phenotype (%) [2]: 76% | Population Mitotic Cells (%) [2]: 41% | Population Normal (%) [2]: 81% | Population Pyknosed Nuclei (%) [2]: 12% | Population Tubulin-Different-Phenotype (%) [2]: 90% | Total Cell Count [2]: 163 | Population Apoptotic (%) [3]: 60% and 50% and 62% | Population Fragmented Nuclei (%) [3]: 16% and 20% and 13% | Population Healthy Nuclei (%) [3]: 49% and 42% and 64% | Population Hoechst High Intensity Objects (%) [3]: 7% and 10% and 5% | Population Membrane Permeable-Phenotype (%) [3]: 20% and 15% and 29% | Population Mitochondria Different-Phenotype (%) [3]: 95% and 98% and 57% | Population Mitotic Cells (%) [3]: 40% and 50% and 37% | Population Normal (%) [3]: 92% and 89% and 94% | Population Pyknosed Nuclei (%) [3]: 33% and 37% and 21% | Population Tubulin-Different-Phenotype (%) [3]: 98% and 100% and 99% | Total Cell Count [3]: 208 and 243 and 221 | Population Apoptotic (%) [4]: 73% and 55% | Population Fragmented Nuclei (%) [4]: 12% and 8% | Population Healthy Nuclei (%) [4]: 54% and 68% and 62% | Population Membrane Permeable-Phenotype (%) [4]: 28% and 25% and 24% | Population Mitochondria Different-Phenotype (%) [4]: 100% and 76% | Population Mitotic Cells (%) [4]: 26% and 44% | Population Normal (%) [4]: 90% and 85% and 97% | Population Pyknosed Nuclei (%) [4]: 25% and 19% and 29% | Population Tubulin-Different-Phenotype (%) [4]: 91% | Total Cell Count [4]: 122 and 87 and 65 | Population Apoptotic (%) [5]: 85% | Population Fragmented Nuclei (%) [5]: 17% | Population Healthy Nuclei (%) [5]: 54% | Population Hoechst High Intensity Objects (%) [5]: 11% | Population Membrane Permeable-Phenotype (%) [5]: 33% | Population Mitochondria Different-Phenotype (%) [5]: 92% | Population Mitotic Cells (%) [5]: 14% | Population Normal (%) [5]: 88% | Population Pyknosed Nuclei (%) [5]: 27% | Population Tubulin-Different-Phenotype (%) [5]: 100% | Total Cell Count [5]: 186 | Population Apoptotic (%) [6]: 86% | Population Fragmented Nuclei (%) [6]: 20% | Population Healthy Nuclei (%) [6]: 60% | Population Hoechst High Intensity Objects (%) [6]: 23% | Population Membrane Permeable-Phenotype (%) [6]: 22% | Population Mitochondria Different-Phenotype (%) [6]: 83% | Population Mitotic Cells (%) [6]: 13% | Population Normal (%) [6]: 76% | Population Pyknosed Nuclei (%) [6]: 18% | Population Tubulin-Different-Phenotype (%) [6]: 87% | Total Cell Count [6]: 160 | Population Apoptotic (%) [7]: 78% and 87% and 84% | Population Fragmented Nuclei (%) [7]: 20% and 22% and 15% | Population Healthy Nuclei (%) [7]: 27% and 32% and 52% | Population Hoechst High Intensity Objects (%) [7]: 15% and 11% | Population Membrane Permeable-Phenotype (%) [7]: 40% and 25% and 36% | Population Mitochondria Different-Phenotype (%) [7]: 100% and 93% | Population Mitotic Cells (%) [7]: 21% and 12% and 15% | Population Normal (%) [7]: 84% and 88% | Population Pyknosed Nuclei (%) [7]: 51% and 45% and 32% | Population Tubulin-Different-Phenotype (%) [7]: 100% and 95% and 96% | Total Cell Count [7]: 235 and 238 and 280 | Population Apoptotic (%) [8]: 66% and 83% and 86% | Population Fragmented Nuclei (%) [8]: 9% and 14% | Population Healthy Nuclei (%) [8]: 49% and 64% and 61% | Population Hoechst High Intensity Objects (%) [8]: 12% and 13% and 18% | Population Membrane Permeable-Phenotype (%) [8]: 56% and 31% and 62% | Population Mitochondria Different-Phenotype (%) [8]: 82% | Population Mitotic Cells (%) [8]: 33% and 16% and 13% | Population Normal (%) [8]: 87% and 86% and 81% | Population Pyknosed Nuclei (%) [8]: 40% and 21% and 28% | Population Tubulin-Different-Phenotype (%) [8]: 93% | Total Cell Count [8]: 78 and 113 and 118 | Population Apoptotic (%) [9]: 86% and 85% | Population Fragmented Nuclei (%) [9]: 29% and 24% | Population Healthy Nuclei (%) [9]: 9% and 15% | Population Hoechst High Intensity Objects (%) [9]: 15% and 20% | Population Membrane Permeable-Phenotype (%) [9]: 26% and 55% | Population Mitochondria Different-Phenotype (%) [9]: 100% | Population Mitotic Cells (%) [9]: 13% and 14% | Population Normal (%) [9]: 84% and 79% | Population Pyknosed Nuclei (%) [9]: 61% and 59% | Population Tubulin-Different-Phenotype (%) [9]: 89% | Total Cell Count [9]: 315 and 232 | Population Apoptotic (%) [10]: 76% and 84% | Population Fragmented Nuclei (%) [10]: 11% and 10% | Population Healthy Nuclei (%) [10]: 38% and 52% | Population Hoechst High Intensity Objects (%) [10]: 30% and 27% | Population Membrane Permeable-Phenotype (%) [10]: 87% and 71% | Population Mitochondria Different-Phenotype (%) [10]: 97% | Population Mitotic Cells (%) [10]: 23% and 15% | Population Normal (%) [10]: 70% and 72% | Population Pyknosed Nuclei (%) [10]: 50% and 37% | Population Tubulin-Different-Phenotype (%) [10]: 100% and 95% | Total Cell Count [10]: 118 and 104
